Data taken from PMC3562655 (Journal of bone and mineral research : the official journal …, 2013).

Key:
[1] = molecular target: T1, purified recombinant human PHOSPHO1 (Homo sapiens, UniProt Q8TCT1); assay: PHOSPHO1 inhibition, Biomol Green colorimetric phosphate release assay; type: biochemical; settings: for IC50: pH 6.7, 60 min room temperature
T1 sequence (Q8TCT1 1-292 isoform Q8TCT1-3): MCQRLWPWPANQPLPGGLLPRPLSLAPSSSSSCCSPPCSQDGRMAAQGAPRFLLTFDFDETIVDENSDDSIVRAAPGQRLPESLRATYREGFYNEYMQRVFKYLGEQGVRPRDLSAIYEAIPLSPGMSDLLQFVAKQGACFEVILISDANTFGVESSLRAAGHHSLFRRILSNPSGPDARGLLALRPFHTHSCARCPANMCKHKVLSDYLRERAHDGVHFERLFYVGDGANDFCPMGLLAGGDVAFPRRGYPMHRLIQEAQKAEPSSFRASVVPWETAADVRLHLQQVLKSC

Phospho1^-/- VSMCs = assay: Calcification assay, Alizarin Red staining of Phospho1-/- VSMCs; type: cell-based, mouse; settings: 21 days, β-glycerophosphate, inhibitor 30 μmol/L
In short: (§1)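 Aortic VSMCs from WT, Enpp1-/- or Phospho1-/- mice were isolated by collagenase digestion and grown in triplicate for 21 days. Medium was α-MEM with 50 µg/mL ascorbic acid plus 2.5 mmol/L β-glycerophosphate (all genotypes) or 3 mmol/L sodium phosphate (WT), changed every second day. Test compound (DMSO; final 30 µmol/L), alone or combined, was added at each change. Staining used 2% Alizarin Red (pH 4.2, 30 min RT), then 10% cetylpyridinium chloride extraction, absorbance read. Values are % of vehicle control, mean ± S.E.M.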

Enpp1^-/- VSMCs = assay: Calcification assay, Alizarin Red staining of Enpp1-/- VSMCs; type: cell-based, mouse; settings: 21 days, β-glycerophosphate, inhibitor 30 μmol/L
In short: as §1

ENPP1 = molecular target: T2, ENPP1 (Homo sapiens, UniProt P22413); settings: cited from earlier work
T2 sequence (P22413 98-925 limits assumed): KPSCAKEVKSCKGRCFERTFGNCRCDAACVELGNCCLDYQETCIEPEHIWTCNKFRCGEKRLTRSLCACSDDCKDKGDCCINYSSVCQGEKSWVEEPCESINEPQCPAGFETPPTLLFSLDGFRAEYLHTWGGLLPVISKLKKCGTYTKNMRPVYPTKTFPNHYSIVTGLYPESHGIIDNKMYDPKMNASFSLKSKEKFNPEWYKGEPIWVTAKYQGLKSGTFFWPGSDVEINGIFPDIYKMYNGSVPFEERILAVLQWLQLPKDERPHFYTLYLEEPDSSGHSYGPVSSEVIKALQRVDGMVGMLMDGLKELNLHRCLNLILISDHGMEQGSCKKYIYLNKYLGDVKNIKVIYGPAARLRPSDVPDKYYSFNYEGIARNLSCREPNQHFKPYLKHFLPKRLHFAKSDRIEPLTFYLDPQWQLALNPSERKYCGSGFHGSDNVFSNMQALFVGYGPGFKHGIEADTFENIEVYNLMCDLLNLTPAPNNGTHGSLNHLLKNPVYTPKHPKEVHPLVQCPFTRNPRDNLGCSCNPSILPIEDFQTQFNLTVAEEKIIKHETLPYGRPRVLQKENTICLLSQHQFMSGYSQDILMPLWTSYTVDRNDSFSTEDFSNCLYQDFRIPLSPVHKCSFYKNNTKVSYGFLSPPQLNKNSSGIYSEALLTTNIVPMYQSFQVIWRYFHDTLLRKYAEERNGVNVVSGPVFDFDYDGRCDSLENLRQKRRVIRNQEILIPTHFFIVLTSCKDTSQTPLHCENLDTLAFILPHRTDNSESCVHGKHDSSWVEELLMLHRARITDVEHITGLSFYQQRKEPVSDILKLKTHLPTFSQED

PHOSPHO1 = molecular target: T3, PHOSPHO1 (Homo sapiens, UniProt Q8TCT1); assay: Mechanism of PHOSPHO1 inhibition, double reciprocal plots; type: biochemical
T3 sequence (Q8TCT1 1-292 isoform Q8TCT1-3): T1 sequence (Q8TCT1 1-292 isoform Q8TCT1-3)

WT VSMCs = assay: Calcification assay, Alizarin Red staining of WT VSMCs; type: cell-based, mouse
In short: as §1

[2] = tested on: Phospho1^-/- chondrocytes; assay: Mineralization of Phospho1-/- chondrocytes; type: cell-based; settings: not shown
TNAP = molecular target: T4, TNAP (Homo sapiens, UniProt P05186); settings: ref Ciancaglini et al. (2010), 25, 42; cited from earlier work
T4 sequence (P05186 18-502 limits assumed): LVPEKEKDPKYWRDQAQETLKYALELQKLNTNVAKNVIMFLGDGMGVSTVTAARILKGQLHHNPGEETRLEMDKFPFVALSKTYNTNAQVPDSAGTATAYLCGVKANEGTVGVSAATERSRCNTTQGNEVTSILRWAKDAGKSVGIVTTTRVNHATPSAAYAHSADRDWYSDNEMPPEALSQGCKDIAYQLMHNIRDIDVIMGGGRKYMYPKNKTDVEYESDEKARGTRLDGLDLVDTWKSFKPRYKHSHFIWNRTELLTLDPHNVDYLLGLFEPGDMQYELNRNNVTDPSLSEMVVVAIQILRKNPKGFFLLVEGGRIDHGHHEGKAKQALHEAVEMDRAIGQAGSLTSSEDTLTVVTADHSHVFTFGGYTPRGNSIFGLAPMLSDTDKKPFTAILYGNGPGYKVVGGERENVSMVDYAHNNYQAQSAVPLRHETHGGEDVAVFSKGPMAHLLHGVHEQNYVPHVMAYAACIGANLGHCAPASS

Structure (SMILES)	inhibition of PHOSPHO1 in point experiments ([1]; inhibitor 1, 10, 30 μmol/L, substrates P-Etn and P-Cho)	effect on mineralization in words (Phospho1^-/- VSMCs)	effect on mineralization in words (Enpp1^-/- VSMCs)	cross-inhibition of ENPP1 (ENPP1)	IC50 ([1]; P-Cho IC50, substrate P-Cho 62.5 μmol/L) [nM]	IC50 ([1]; P-Etn IC50, substrate P-Etn 62.5 μmol/L) [nM]	Ki (PHOSPHO1) [nM]	nature of the PHOSPHO1 inhibition (PHOSPHO1; double reciprocal plots versus P-Etn)	toxicity to smooth muscle cells observed in the mineralization studies (WT VSMCs)	effect on mineralization in words (WT VSMCs; WT VSMCs, 21 days, inhibitor 30 μmol/L)	inhibition of ENPP1 activity (ENPP1; ref Ciancaglini et al. (2010), 25, 42)	mineralization of Phospho1-/- chondrocytes [2]	inhibition of TNAP activity (TNAP)
COc1ccc(OC)c(S(=O)(=O)Nc2cnc3ccccc3c2)c1 [MLS-0038949]	selectively inhibits TNAP, but not PHOSPHO1	significantly inhibited mineralization	strongly reduced mineralization	does not cross-inhibit	–	–	–	–	–	–	–	–	–
Cc1c(OCC(F)(F)F)ccnc1C[S+]([O-])c1nc2ccccc2[nH]1 (stereo not shown) [Lansoprazole]	–	–	–	–	60 ± 10	70 ± 10	160 ± 30	competitive	showed toxicity to smooth muscle cells	significantly inhibited mineralization	partially inhibits	inhibited mineralization	partially inhibits
